According to ChEMBL document CHEMBL5303300, “EUbOPEN Chemogenomics Library - Multiplex” (2023):
Several values for one entry are separate records, joined by “and”; a condition that tells them apart may be missing. Identical values can stand only once.

What was measured:
HEK-293T = assay: Multiplex assay against HEK293T; assay type: toxicity, cell-based; conditions: human, number of replicates 2
Summary of the method: (§1)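 Values for tubulin, mitochondrial-mass and membrane-permeability phenotypes are per cents of cells with healthy nuclei. These cells were identified by CellPathfinder machine-learning gating of live cells that had been stained at seeding with Hoechst33342, BioTracker Green Microtubule Cytoskeleton Dye, MitoTracker Red and Annexin V Alexa Fluor 680 and imaged on a CQ1 microscope at 37°C and 5% CO2 after compound addition. The gating first set Hoechst high-intensity objects apart from normal cells, then split normal cells into healthy, pyknosed or fragmented nuclei, and pyknosed cells into mitotic or apoptotic.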

U2OS = assay: Multiplex assay against U2OS; assay type: toxicity, cell-based; conditions: human, number of replicates 2; summary of the method: as §1
[1] = 12 h, 1 µM, compound concentration 1 uM
[2] = 12 h, 10 µM, compound concentration 10 uM
[3] = 24 h, 1 µM, compound concentration 1 uM
[4] = 24 h, 10 µM, compound concentration 10 uM
[5] = 48 h, 1 µM, compound concentration 1 uM
[6] = 48 h, 10 µM, compound concentration 10 uM

With `CN(C)CCCNc1ccnc(Nc2cccc(Cl)c2)n1` the “Population Apoptotic (%)” value (HEK-293T; [1]) was 33% and 44%, the “Population Fragmented Nuclei (%)” value (HEK-293T; [1]) was 2% and 3% and the “Population Healthy Nuclei (%)” value (HEK-293T; [1]) was 86% and 87%. The “Population Hoechst High Intensity Objects (%)” value (HEK-293T; [1]) was 6% and 7%, the “Population Membrane Permeable-Phenotype (%)” value (HEK-293T; [1]) was 5% and 4% and the “Population Mitochondria Different-Phenotype (%)” value (HEK-293T; [1]) was 17% and 13%. For the same compound, the “Population Mitotic Cells (%)” value (HEK-293T; [1]) was 66% and 55%, the “Population Normal (%)” value (HEK-293T; [1]) was 93% and 92% and the “Population Pyknosed Nuclei (%)” value (HEK-293T; [1]) was 10% and 8%. For the same compound, the “Population Tubulin-Different-Phenotype (%)” value (HEK-293T; [1]) was 51% and 48%, the “Total Cell Count” value (HEK-293T; [1]) was 626 and 658 and the “Population Apoptotic (%)” value (HEK-293T; [2]) was 52% and 65%. For the same compound, the “Population Fragmented Nuclei (%)” value (HEK-293T; [2]) was 4% and 3%, the “Population Healthy Nuclei (%)” value (HEK-293T; [2]) was 87% and 88% and the “Population Hoechst High Intensity Objects (%)” value (HEK-293T; [2]) was 10% and 11%. For the same compound, the “Population Membrane Permeable-Phenotype (%)” value (HEK-293T; [2]) was 3% and 2%, the “Population Mitochondria Different-Phenotype (%)” value (HEK-293T; [2]) was 37% and 32% and the “Population Mitotic Cells (%)” value (HEK-293T; [2]) was 47% and 34%. The “Population Normal (%)” value (HEK-293T; [2]) was 89% and 88%, the “Population Pyknosed Nuclei (%)” value (HEK-293T; [2]) was 8% and the “Population Tubulin-Different-Phenotype (%)” value (HEK-293T; [2]) was 79% and 75%. For the same compound, the “Total Cell Count” value (HEK-293T; [2]) was 466 and 581, the “Population Apoptotic (%)” value (HEK-293T; [3]) was 26% and 29% and the “Population Fragmented Nuclei (%)” value (HEK-293T; [3]) was 3% and 4%. For the same compound, the “Population Healthy Nuclei (%)” value (HEK-293T; [3]) was 89%, the “Population Hoechst High Intensity Objects (%)” value (HEK-293T; [3]) was 6% and the “Population Membrane Permeable-Phenotype (%)” value (HEK-293T; [3]) was 5% and 3%. The “Population Mitochondria Different-Phenotype (%)” value (HEK-293T; [3]) was 5% and 4%, the “Population Mitotic Cells (%)” value (HEK-293T; [3]) was 73% and 70% and the “Population Normal (%)” value (HEK-293T; [3]) was 93%. For the same compound, the “Population Pyknosed Nuclei (%)” value (HEK-293T; [3]) was 7% and 6%, the “Population Tubulin-Different-Phenotype (%)” value (HEK-293T; [3]) was 31% and 30% and the “Total Cell Count” value (HEK-293T; [3]) was 950 and 963. The “Population Apoptotic (%)” value (HEK-293T; [4]) was 43% and 66%, the “Population Fragmented Nuclei (%)” value (HEK-293T; [4]) was 3% and 4% and the “Population Healthy Nuclei (%)” value (HEK-293T; [4]) was 92% and 90%. For the same compound, the “Population Hoechst High Intensity Objects (%)” value (HEK-293T; [4]) was 7% and 14%, the “Population Membrane Permeable-Phenotype (%)” value (HEK-293T; [4]) was 6% and 3% and the “Population Mitochondria Different-Phenotype (%)” value (HEK-293T; [4]) was 32% and 35%. For the same compound, the “Population Mitotic Cells (%)” value (HEK-293T; [4]) was 56% and 33%, the “Population Normal (%)” value (HEK-293T; [4]) was 92% and 85% and the “Population Pyknosed Nuclei (%)” value (HEK-293T; [4]) was 4% and 5%. The “Population Tubulin-Different-Phenotype (%)” value (HEK-293T; [4]) was 79% and 83%, the “Total Cell Count” value (HEK-293T; [4]) was 546 and 605 and the “Population Apoptotic (%)” value (HEK-293T; [5]) was 14% and 10%. The “Population Fragmented Nuclei (%)” value (HEK-293T; [5]) was 11% and 8%, the “Population Healthy Nuclei (%)” value (HEK-293T; [5]) was 86% and 87% and the “Population Hoechst High Intensity Objects (%)” value (HEK-293T; [5]) was 9% and 8%. The “Population Membrane Permeable-Phenotype (%)” value (HEK-293T; [5]) was 5% and 3%, the “Population Mitochondria Different-Phenotype (%)” value (HEK-293T; [5]) was 0% and the “Population Mitotic Cells (%)” value (HEK-293T; [5]) was 85% and 89%. For the same compound, the “Population Normal (%)” value (HEK-293T; [5]) was 90% and 91%, the “Population Pyknosed Nuclei (%)” value (HEK-293T; [5]) was 2% and 3% and the “Population Tubulin-Different-Phenotype (%)” value (HEK-293T; [5]) was 15% and 17%. The “Total Cell Count” value (HEK-293T; [5]) was 2534 and 2133, the “Population Fragmented Nuclei (%)” value (HEK-293T; [6]) was 6% and 5% and the “Population Healthy Nuclei (%)” value (HEK-293T; [6]) was 89% and 88%. The “Population Hoechst High Intensity Objects (%)” value (HEK-293T; [6]) was 6% and 9%, the “Population Membrane Permeable-Phenotype (%)” value (HEK-293T; [6]) was 6% and 5% and the “Population Mitochondria Different-Phenotype (%)” value (HEK-293T; [6]) was 8% and 10%. The “Population Mitotic Cells (%)” value (HEK-293T; [6]) was 86% and 42%, the “Population Normal (%)” value (HEK-293T; [6]) was 93% and 90% and the “Population Pyknosed Nuclei (%)” value (HEK-293T; [6]) was 3% and 5%. The “Population Tubulin-Different-Phenotype (%)” value (HEK-293T; [6]) was 52%, the “Total Cell Count” value (HEK-293T; [6]) was 814 and 883 and the “Population Apoptotic (%)” value (U2OS; [1]) was 60% and 50%. For the same compound, the “Population Fragmented Nuclei (%)” value (U2OS; [1]) was 6% and 5%, the “Population Healthy Nuclei (%)” value (U2OS; [1]) was 84% and 82% and the “Population Hoechst High Intensity Objects (%)” value (U2OS; [1]) was 0%. For the same compound, the “Population Membrane Permeable-Phenotype (%)” value (U2OS; [1]) was 0%, the “Population Mitochondria Different-Phenotype (%)” value (U2OS; [1]) was 0% and the “Population Mitotic Cells (%)” value (U2OS; [1]) was 39% and 50%. For the same compound, the “Population Normal (%)” value (U2OS; [1]) was 100%, the “Population Pyknosed Nuclei (%)” value (U2OS; [1]) was 9% and 11% and the “Population Tubulin-Different-Phenotype (%)” value (U2OS; [1]) was 70% and 42%. The “Population Apoptotic (%)” value (U2OS; [2]) was 50%, the “Population Fragmented Nuclei (%)” value (U2OS; [2]) was 11% and 17% and the “Population Healthy Nuclei (%)” value (U2OS; [2]) was 79% and 67%. The “Population Hoechst High Intensity Objects (%)” value (U2OS; [2]) was 0%, the “Population Membrane Permeable-Phenotype (%)” value (U2OS; [2]) was 4% and 5% and the “Population Mitochondria Different-Phenotype (%)” value (U2OS; [2]) was 4% and 5%. The “Population Mitotic Cells (%)” value (U2OS; [2]) was 50%, the “Population Normal (%)” value (U2OS; [2]) was 100% and the “Population Pyknosed Nuclei (%)” value (U2OS; [2]) was 9% and 14%. The “Population Tubulin-Different-Phenotype (%)” value (U2OS; [2]) was 52% and 42%, the “Population Apoptotic (%)” value (U2OS; [3]) was 66% and 82% and the “Population Fragmented Nuclei (%)” value (U2OS; [3]) was 2% and 4%. For the same compound, the “Population Healthy Nuclei (%)” value (U2OS; [3]) was 91% and 88%, the “Population Hoechst High Intensity Objects (%)” value (U2OS; [3]) was 0% and the “Population Membrane Permeable-Phenotype (%)” value (U2OS; [3]) was 0% and 2%. For the same compound, the “Population Mitochondria Different-Phenotype (%)” value (U2OS; [3]) was 0% and 1%, the “Population Mitotic Cells (%)” value (U2OS; [3]) was 33% and 17% and the “Population Normal (%)” value (U2OS; [3]) was 100%. The “Population Pyknosed Nuclei (%)” value (U2OS; [3]) was 6% and 7% and the “Population Tubulin-Different-Phenotype (%)” value (U2OS; [3]) was 51% and 74%.
